# Results published in ChEMBL document CHEMBL3808372, “Identification of quinones as novel PIM1 kinase inhibitors” (Bioorg Med Chem Lett, 2016).
# Experiments:
# [1] = system: Epidermal growth factor receptor (Homo sapiens), P00533 [L858R]; assay: Inhibition of human EGFR L858R mutant (669 to 1011 amino acid residues) assessed as enzyme activity at 10 uM by KINOMEScan assay expressed in bacterial system assessed as enzyme activity at 10 uM by KINOMEScan assay; design: scale not given: the % may be the effect or the level left
# In short: (§1)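 Commercial KINOMEscan binding panel of 100 kinases, test compound at 10 μM. Results are primary-screen binding interactions expressed as % Ctrl = (test compound signal − positive control signal)/(negative control signal − positive control signal) × 100. Lower % Ctrl means stronger binding.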
# [2] = target: Cyclin-dependent kinase 3 (Homo sapiens) (UniProt Q00526); assay: Inhibition of full length human CDK3 expressed in bacterial system assessed as enzyme activity at 10 uM by KINOMEScan assay; design: scale not given: the % may be the effect or the level left
# In short: (§2)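 Competition binding screen on a 100-kinase KINOMEscan panel, compound tested at a single 10 μM concentration. Primary binding read-out expressed as % Ctrl = (test compound signal − positive control signal)/(negative control signal − positive control signal) × 100, with lower values meaning stronger binding.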
# [3] = target: Tyrosine-protein kinase JAK2 (Homo sapiens) (UniProt O60674); assay: Inhibition of human JAK2 JH1 catalytic domain (829 to 1132 amino acid residues) assessed as enzyme activity at 10 uM by KINOMEScan assay; design: scale not given: the % may be the effect or the level left; in short: as §2
# [4] = target: Proto-oncogene tyrosine-protein kinase Src (Homo sapiens) (UniProt P12931); assay: Inhibition of SRC (unknown origin)
# [5] = target: Mitogen-activated protein kinase 3 (Homo sapiens) (UniProt P27361); assay: Inhibition of full length human ERK1 expressed in bacterial system assessed as enzyme activity at 10 uM by KINOMEScan assay; design: scale not given: the % may be the effect or the level left; in short: as §1
# [6] = target: Serine/threonine-protein kinase PLK3 (Homo sapiens) (UniProt Q9H4B4); assay: Inhibition of human PLK3 (42 to 334 amino acid residues) assessed as enzyme activity at 10 uM by KINOMEScan assay; design: scale not given: the % may be the effect or the level left
# In short: (§3)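 Single-concentration competition binding screen (KINOMEscan) across a 100-kinase panel at 10 μM. Primary binding read-out is reported as % of control: (test signal − positive-control signal)/(negative-control signal − positive-control signal) × 100. Lower values indicate stronger binding.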
# [7] = target: MAP kinase-interacting serine/threonine-protein kinase 2 (Homo sapiens) (UniProt Q9HBH9); assay: Inhibition of human MKNK2 (63 to 388 amino acid residues) assessed as enzyme activity at 10 uM by KINOMEScan assay; design: scale not given: the % may be the effect or the level left; in short: as §2
# [8] = target: Bone morphogenetic protein receptor type-2 (Homo sapiens) (UniProt Q13873); assay: Inhibition of human BMPR2 (179 to 526 amino acid residues) assessed as enzyme activity at 10 uM by KINOMEScan assay; design: scale not given: the % may be the effect or the level left; in short: as §2
# [9] = target: Mitogen-activated protein kinase 9 (Homo sapiens) (UniProt P45984); assay: Inhibition of full length human JNK2 assessed as enzyme activity at 10 uM by KINOMEScan assay; design: scale not given: the % may be the effect or the level left; in short: as §2
# [10] = target: Tyrosine-protein kinase ZAP-70 (Homo sapiens) (UniProt P43403); assay: Inhibition of human ZAP70 (20 to 299 amino acid residues) assessed as enzyme activity at 10 uM by KINOMEScan assay; design: scale not given: the % may be the effect or the level left; in short: as §1
# [11] = target: Mitogen-activated protein kinase 10 (Homo sapiens) (UniProt P53779); assay: Inhibition of human JNK3 (28 to 422 amino acid residues) assessed as enzyme activity at 10 uM by KINOMEScan assay; design: scale not given: the % may be the effect or the level left; in short: as §2
# [12] = target: SRSF protein kinase 3 (Homo sapiens) (UniProt Q9UPE1); assay: Inhibition of human SRPK3 (41 to 567 amino acid residues) expressed in bacterial system assessed as enzyme activity at 10 uM by KINOMEScan assay; design: scale not given: the % may be the effect or the level left; in short: as §3
# [13] = target: Death-associated protein kinase 1 (Homo sapiens) (UniProt P53355); assay: Share of MOE computational kinase hits for DAPK
# [14] = target: Mitogen-activated protein kinase 11 (Homo sapiens) (UniProt Q15759); assay: Inhibition of full length human p38-beta expressed in bacterial system assessed as enzyme activity at 10 uM by KINOMEScan assay; design: scale not given: the % may be the effect or the level left; in short: as §2
# [15] = target: Serine/threonine-protein kinase STK11 (Homo sapiens) (UniProt Q15831); assay: Inhibition of full length human LKB1 expressed in bacterial system assessed as enzyme activity at 10 uM by KINOMEScan assay; design: scale not given: the % may be the effect or the level left; in short: as §1
# [16] = target: Dual specificity mitogen-activated protein kinase kinase 2 (Homo sapiens) (UniProt P36507); assay: Inhibition of full length human MEK2 assessed as enzyme activity at 10 uM by KINOMEScan assay; design: scale not given: the % may be the effect or the level left; in short: as §2
# [17] = target: T1, Serine/threonine-protein kinase pim-1 (Homo sapiens, UniProt P11309); assay: Inhibition of recombinant human Pim1
# [18] = target: Phosphatidylinositol 4,5-bisphosphate 3-kinase catalytic subunit alpha isoform (Homo sapiens) (UniProt P42336); assay: Inhibition of human PIK3CA (108 to 1068 amino acid residues) assessed as enzyme activity at 10 uM by KINOMEScan assay; design: scale not given: the % may be the effect or the level left; in short: as §3
# [19] = target: Platelet-derived growth factor receptor alpha (Homo sapiens) (UniProt P16234); assay: Inhibition of human PDGFRA (575 to 1002 amino acid residues) assessed as enzyme activity at 10 uM by KINOMEScan assay; design: scale not given: the % may be the effect or the level left; in short: as §1
# [20] = target: Atypical kinase COQ8A, mitochondrial (Homo sapiens) (UniProt Q8NI60); assay: Inhibition of full length human ADCK3 expressed in bacterial system assessed as enzyme activity at 10 uM by KINOMEScan assay; design: scale not given: the % may be the effect or the level left; in short: as §1
# [21] = target: T1, Serine/threonine-protein kinase pim-1; assay: Inhibition of human PIM1 (15 to 313 amino acid residues) expressed in bacterial system assessed as enzyme activity at 10 uM by KINOMEScan assay; design: scale not given: the % may be the effect or the level left; in short: as §3
# [22] = target: Aurora kinase B (Homo sapiens) (UniProt Q96GD4); assay: Inhibition of human AURKB (25 to 303 amino acid residues) assessed as enzyme activity at 10 uM by KINOMEScan assay; design: scale not given: the % may be the effect or the level left; in short: as §2
# [23] = target: Macrophage colony-stimulating factor 1 receptor (Homo sapiens) (UniProt P07333); assay: Inhibition of human CSF1R (564 to 939 amino acid residues) assessed as enzyme activity at 10 uM by KINOMEScan assay expressed in bacterial system assessed as enzyme activity at 10 uM by KINOMEScan assay; design: scale not given: the % may be the effect or the level left; in short: as §2
# [24] = target: Proto-oncogene tyrosine-protein kinase Src (Homo sapiens) (UniProt P12931); assay: Inhibition of human SRC (240 to 536 amino acid residues) expressed in bacterial system assessed as enzyme activity at 10 uM by KINOMEScan assay; design: scale not given: the % may be the effect or the level left; in short: as §3
# [25] = Cytotoxicity against human DU145 cells assessed as cell growth inhibition after 72 hrs by Alamar blue assay; format: functional, cell-based; conditions: DU-145, 72 h
# [26] = target: Epidermal growth factor receptor (Homo sapiens) (UniProt P00533); assay: Inhibition of human EGFR (669 to 1011 amino acid residues) assessed as enzyme activity at 10 uM by KINOMEScan assay expressed in bacterial system assessed as enzyme activity at 10 uM by KINOMEScan assay; design: scale not given: the % may be the effect or the level left; in short: as §1
# [27] = target: MAP kinase-activated protein kinase 2 (Homo sapiens) (UniProt P49137); assay: Inhibition of human MAPKAPK2 (48 to 345 amino acid residues) expressed in bacterial system assessed as enzyme activity at 10 uM by KINOMEScan assay; design: scale not given: the % may be the effect or the level left; in short: as §2
compound,measurement,setting,value
O=C1C2=C(C(=O)c3c(O)ccc(O)c31)[C@@H](O)[C@@H](O)[C@@H](O)C2,Activity,[1],78%
same,Activity,[2],88%
same,Activity,[3],94%
same,% of MOE kinase hits,[4],14%
same,Activity,[5],100%
same,Activity,[6],54%
same,Activity,[7],98%
same,Activity,[8],60%
same,Activity,[9],84%
same,Activity,[10],100%
same,Activity,[11],76%
same,Activity,[12],93%
same,% of MOE kinase hits,[13],7%
same,Activity,[14],92%
same,Activity,[15],100%
same,Activity,[16],96%
same,IC50,[17],19.2 µM
same,Activity,[18],99%
same,Activity,[19],100%
same,Activity,[20],100%
same,Activity,[21],34%
same,Activity,[22],72%
same,Activity,[23],77%
same,Activity,[24],91%
same,IC50,[25],8.21 µM
same,Activity,[26],88%
same,Activity,[27],93%
